Experimental data published in ChEMBL document CHEMBL1128727, “Characterization of a class of peptide boronates with neutral P1 side chains as highly selective inhibitors of thrombin” (J Med Chem, 1995).

How the values were obtained:
[1] = target: T1, Prothrombin (Homo sapiens, UniProt P00734); assay: Binding affinity against gamma thrombin
In short: (§1)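 Human α-thrombin or human γ-thrombin was assayed with S-2238 (H-D-Phe-Pip-Arg-pNA), with velocity measured over 2 min at 25 °C. A 2 h preincubation screened for slow binding. For competitive inhibitors, Ki came from Lineweaver–Burk plots at five substrate concentrations over 10-fold around Km; slow binders were fitted to the slow-binding rate equations. At least five points were run in duplicate.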

[2] = target: Chymotrypsinogen A (Bos taurus, UniProt P00766); assay: Binding affinity against Chymotrypsin
In short: (§2)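 Enzymes: bovine pancreatic α-chymotrypsin with S-2586 (MeO-Suc-Arg-Pro-Tyr-pNA), human plasma kallikrein with S-2288, porcine pancreatic elastase with Suc-Ala-Ala-Ala-pNA, and bovine pancreatic trypsin. Initial velocity was read at 25 °C over 2 min. A 2 h preincubation was used to screen for slow binding. For competitive inhibitors, Ki came from Lineweaver–Burk plots at five substrate concentrations spanning 10-fold around Km, using at least five points in duplicate.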

[3] = target: Urokinase-type plasminogen activator (Homo sapiens, UniProt P00749); assay: Binding affinity against Urokinase plasminogen activator
In short: (§3)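 Chromogenic pNA assays used human plasma factor Xa with S-2222, human plasmin with S-2251, human kidney urokinase with S-2444, and human plasma activated protein C with S-2366. Rates were read over 2 min at 25 °C. A 2 h enzyme–inhibitor preincubation tested for slow binding. For non-slow binders, Ki came from Lineweaver–Burk plots at five substrate levels over a 10-fold range around Km, using at least five points in duplicate.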

[4] = target: Plasma kallikrein (Homo sapiens) (UniProt P03952); assay: Binding affinity against plasma kallikrein
[5] = target: T2, Serine protease 1 (Bos taurus, UniProt P00760); assay: Binding affinity against Trypsin; in short: as §2
T2 sequence (P00760 whole entry): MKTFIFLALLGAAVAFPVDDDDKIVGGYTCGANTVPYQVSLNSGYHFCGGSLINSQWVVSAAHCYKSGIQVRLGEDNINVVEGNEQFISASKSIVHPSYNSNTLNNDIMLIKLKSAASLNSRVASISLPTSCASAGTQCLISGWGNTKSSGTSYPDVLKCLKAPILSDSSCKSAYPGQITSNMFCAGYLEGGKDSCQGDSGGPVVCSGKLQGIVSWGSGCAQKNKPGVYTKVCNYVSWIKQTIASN

[6] = Binding affinity against protein Ca; in short: as §3
[7] = target: Coagulation factor X (Homo sapiens, UniProt P00742); assay: Binding affinity against Coagulation factor X; in short: as §3
[8] = target: T1, Prothrombin; assay: Concentration of inhibitor required to produce a 2-fold prolongation in Thrombin time (TT)
In short: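 Pooled citrated normal human plasma was incubated with inhibitor for 1 min at 37 °C; the inhibitor was serially diluted in buffer from a DMSO stock. Human α-thrombin was then added from a 5 units/mL solution in 50 mM sodium phosphate, 0.1% PEG, pH 7.4. Clotting was timed on a coagulometer, and the concentration that doubled the thrombin time was determined in duplicate.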

[9] = target: T1, Prothrombin; assay: Binding affinity against thrombin; in short: as §1
[10] = Concentration of inhibitor required to produce a 2-fold prolongation in activated partial Thromboplastin time (APTT) in human plasma; format: functional
In short: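 Pooled citrated normal human plasma, APTT reagent and inhibitor were incubated for 5 min at 37 °C. Clotting was started with CaCl2 from a 25 mM aqueous solution and timed on a coagulometer. The inhibitor concentration that doubled the APTT was determined in duplicate.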

[11] = target: T3, Plasminogen (Homo sapiens, UniProt P00747); assay: Binding affinity against plasmin; in short: as §3
[12] = target: T1, Prothrombin; assay: Binding affinity against alpha thrombin; in short: as §1
[13] = target: T3, Plasminogen; assay: Binding affinity against Plasmin; in short: as §3
[14] = target: T4, Cathepsin G (Homo sapiens, UniProt P08311); assay: Binding affinity against cathepsin G
T4 sequence (P08311 whole entry): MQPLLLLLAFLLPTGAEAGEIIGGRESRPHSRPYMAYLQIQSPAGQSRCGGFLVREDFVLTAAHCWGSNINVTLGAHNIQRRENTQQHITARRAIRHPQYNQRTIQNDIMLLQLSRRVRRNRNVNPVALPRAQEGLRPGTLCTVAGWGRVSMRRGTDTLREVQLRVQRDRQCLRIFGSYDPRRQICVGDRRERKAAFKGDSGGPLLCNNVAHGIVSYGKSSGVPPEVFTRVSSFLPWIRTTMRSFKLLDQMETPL

Sequence of Coagulation factor X (P00742 41-179 limits assumed): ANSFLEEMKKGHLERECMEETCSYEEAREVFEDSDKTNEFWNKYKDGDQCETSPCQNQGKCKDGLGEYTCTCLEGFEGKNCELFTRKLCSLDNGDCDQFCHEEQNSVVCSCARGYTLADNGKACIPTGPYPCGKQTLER
Sequence of Coagulation factor X (P00742 235-488 limits assumed): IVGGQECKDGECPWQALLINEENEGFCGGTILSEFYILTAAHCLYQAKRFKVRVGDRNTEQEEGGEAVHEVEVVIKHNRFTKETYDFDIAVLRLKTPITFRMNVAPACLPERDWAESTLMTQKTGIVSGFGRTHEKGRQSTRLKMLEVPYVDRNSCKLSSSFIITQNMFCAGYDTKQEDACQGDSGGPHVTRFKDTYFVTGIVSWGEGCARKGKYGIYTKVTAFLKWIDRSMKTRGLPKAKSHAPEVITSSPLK
T3 sequence (P00747 97-580 limits assumed): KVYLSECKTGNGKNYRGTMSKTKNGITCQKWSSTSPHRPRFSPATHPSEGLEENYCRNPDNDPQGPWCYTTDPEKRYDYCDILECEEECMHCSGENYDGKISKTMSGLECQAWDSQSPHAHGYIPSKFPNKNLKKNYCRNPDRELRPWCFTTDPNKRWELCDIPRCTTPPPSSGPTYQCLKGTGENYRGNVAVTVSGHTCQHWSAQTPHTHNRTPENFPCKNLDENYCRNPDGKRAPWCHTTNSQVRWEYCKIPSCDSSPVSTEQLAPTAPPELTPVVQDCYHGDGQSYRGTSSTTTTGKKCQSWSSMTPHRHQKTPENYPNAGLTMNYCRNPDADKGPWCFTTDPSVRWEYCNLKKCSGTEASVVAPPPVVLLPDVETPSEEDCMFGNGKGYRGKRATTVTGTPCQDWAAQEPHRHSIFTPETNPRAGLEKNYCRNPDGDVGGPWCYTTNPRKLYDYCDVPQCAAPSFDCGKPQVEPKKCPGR
T3 sequence (P00747 581-810 limits assumed): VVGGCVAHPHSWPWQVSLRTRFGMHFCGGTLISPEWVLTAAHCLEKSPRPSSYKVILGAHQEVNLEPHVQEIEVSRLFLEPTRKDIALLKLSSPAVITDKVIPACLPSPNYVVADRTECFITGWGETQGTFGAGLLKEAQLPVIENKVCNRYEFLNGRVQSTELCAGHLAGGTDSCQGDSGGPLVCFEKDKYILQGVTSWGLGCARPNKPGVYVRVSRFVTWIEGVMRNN
Sequence of Plasma kallikrein (Homo sapiens) (P03952 whole entry, looked up): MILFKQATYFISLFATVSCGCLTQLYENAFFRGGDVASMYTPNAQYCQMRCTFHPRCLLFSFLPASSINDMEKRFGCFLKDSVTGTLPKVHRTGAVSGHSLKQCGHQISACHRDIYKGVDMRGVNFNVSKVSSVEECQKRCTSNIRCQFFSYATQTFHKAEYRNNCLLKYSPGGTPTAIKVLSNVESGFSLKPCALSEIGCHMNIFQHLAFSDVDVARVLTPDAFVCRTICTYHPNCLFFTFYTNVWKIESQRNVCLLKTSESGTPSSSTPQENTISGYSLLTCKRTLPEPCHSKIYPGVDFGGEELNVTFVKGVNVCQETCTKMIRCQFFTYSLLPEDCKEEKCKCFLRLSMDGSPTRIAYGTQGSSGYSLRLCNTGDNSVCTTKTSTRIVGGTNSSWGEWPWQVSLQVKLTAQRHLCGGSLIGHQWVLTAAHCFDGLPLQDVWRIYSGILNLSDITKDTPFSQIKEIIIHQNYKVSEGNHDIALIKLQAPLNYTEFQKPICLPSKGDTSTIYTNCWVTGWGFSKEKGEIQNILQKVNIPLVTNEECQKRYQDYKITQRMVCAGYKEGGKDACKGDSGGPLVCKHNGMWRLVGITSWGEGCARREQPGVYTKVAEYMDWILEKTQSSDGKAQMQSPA

Ki [1] [nM] | Ki [2] [nM] | Ki [3] [nM] | Ki [4] [nM] | Ki [5] [nM] | Ki [6] [nM] | TT [8] [µM] | Ki [9] [nM] | Ki [11] [nM] | Ki [12] [nM] | Structure (SMILES) | APTT [10] [µM] | other results
4 | 2960 | 33000 | 34000 | 54 | 2400 | 0.63 | 3 | 12000 | 2 | COCCCC(NC(=O)[C@@H]1CCCN1C(=O)[C@@H](NC(=O)OCc1ccccc1)C(c1ccccc1)c1ccccc1)B1O[C@@H]2CC3CC(C3(C)C)[C@]2(C)O1 (stereo partly specified) | 20 | Ki [7]: 7200 nM
11 | 11 | > 4300 | > 4300 | 150 | > 4300 | 0.53 | 18 | 4500 | 18 | CC1(C)C2CC1[C@]1(C)OB(C(Cc3ccccc3)NC(=O)[C@@H]3CCCN3C(=O)[C@H](Cc3ccccc3)NC(=O)OCc3ccccc3)O[C@@H]1C2 (stereo partly specified) | 2.5 | Ki [7]: 1200 nM
– | – | – | – | – | – | – | 11000 | – | – | COCCCC(NC(=O)[C@@H]1CCCN1C(=O)[C@H](Cc1ccccc1)NC(=O)OCc1ccccc1)B1O[C@@H]2CC3CC(C3(C)C)[C@]2(C)O1 (stereo partly specified) | – | –
– | – | – | – | – | – | – | 130 | – | – | CC1(C)C2CC1[C@]1(C)OB(C(CCCBr)NC(=O)[C@@H]3CCCN3C(=O)[C@H](Cc3ccccc3)NC(=O)OCc3ccccc3)O[C@@H]1C2 (stereo in doubt; 14) | – | –
– | – | – | – | – | – | – | 1000 | – | – | CCC(NC(=O)[C@@H]1CCCN1C(=O)[C@H](Cc1ccccc1)NC(=O)OCc1ccccc1)B1O[C@@H]2CC3CC(C3(C)C)[C@]2(C)O1 (stereo partly specified) | – | –
59 | 21 | > 48000 | 9500 | 440 | > 4800 | 5.2 | 130 | 3000 | 130 | CC1(C)C2CC1[C@]1(C)OB(C(Cc3ccccc3)NC(=O)[C@@H]3CCCN3C(=O)[C@@H](NC(=O)OCc3ccccc3)C(c3ccccc3)c3ccccc3)O[C@@H]1C2 (stereo partly specified) | >50 | Ki [7]: 4300 nM
– | – | – | – | – | – | – | 15000 | – | – | CC1(C)C2CC1[C@]1(C)OB(C(CCCBr)NC(=O)[C@@H]3CCCN3C(=O)[C@H](Cc3ccccc3)NC(=O)OCc3ccccc3)O[C@@H]1C2 (stereo in doubt; 13) | – | –
– | – | – | – | – | – | – | 26 | – | – | CCCCCC(NC(=O)[C@@H]1CCCN1C(=O)[C@H](Cc1ccccc1)NC(=O)OCc1ccccc1)B1O[C@@H]2CC3CC(C3(C)C)[C@]2(C)O1 (stereo in doubt; 2) | – | –
– | – | – | – | – | – | 2.8 | – | – | – | COCCC[C@@H](NC(=O)[C@@H]1CCCN1C(=O)[C@@H](Cc1ccccc1)NC(=O)OCc1ccccc1)B1O[C@@H]2CC3CC(C3(C)C)[C@]2(C)O1 (stereo in doubt; 9a) [listing 1 of 2 here] | – | –
– | – | – | – | – | – | – | 29 | – | – | CC1(C)C2CC1[C@]1(C)OB(C(CCCl)NC(=O)[C@@H]3CCCN3C(=O)[C@H](Cc3ccccc3)NC(=O)OCc3ccccc3)O[C@@H]1C2 (stereo partly specified) | – | –
24 | 152 | 15000 | 9500 | 270 | 4200 | 1.1 | 7 | 5500 | 7 | CCC(C)(C)C(NC(=O)[C@@H]1CCCN1C(=O)[C@H](Cc1ccccc1)NC(=O)OCc1ccccc1)B1O[C@@H]2CC3CC(C3(C)C)[C@]2(C)O1 (stereo partly specified) | 4 | Ki [7]: 2600 nM
– | – | – | – | – | – | 3.4 | 25 | – | – | CC1(C)C2CC1[C@]1(C)OB(C(CCC3OCCO3)NC(=O)[C@@H]3CCCN3C(=O)[C@H](Cc3ccccc3)NC(=O)OCc3ccccc3)O[C@@H]1C2 (stereo partly specified) | 18 | –
– | – | – | – | – | – | – | 100 | – | – | CCCCCC(NC(=O)[C@@H]1CCCN1C(=O)[C@H](Cc1ccccc1)NC(=O)OCc1ccccc1)B1O[C@@H]2CC3CC(C3(C)C)[C@]2(C)O1 (stereo in doubt; 21) | – | –
– | – | – | – | – | – | – | 7 | – | – | COCCC[C@@H](NC(=O)[C@@H]1CCCN1C(=O)[C@@H](Cc1ccccc1)NC(=O)OCc1ccccc1)B1O[C@@H]2CC3CC(C3(C)C)[C@]2(C)O1 (stereo in doubt; 10) | – | –
140 | 1460 | 140000 | 370000 | 2400 | 32000 | 16 | – | 13000 | 82 | CCC(C)(C)C(NC(=O)[C@@H]1CCCN1C(=O)[C@H](Cc1ccc2ccccc2c1)NC(=O)OCc1ccccc1)B1O[C@@H]2CC3CC(C3(C)C)[C@]2(C)O1 (stereo partly specified) | 110 | Ki [7]: 23000 nM
– | – | – | – | – | – | – | 19 | – | – | CC(C)C(NC(=O)[C@@H]1CCCN1C(=O)[C@@H](NC(=O)OCc1ccccc1)C(c1ccccc1)c1ccccc1)B1O[C@@H]2CC3CC(C3(C)C)[C@]2(C)O1 (stereo partly specified) | – | –
34 | 2890 | > 63000 | > 63000 | 560 | > 63000 | 21 | 82 | 17000 | 28 | CCC(C)(C)C(NC(=O)[C@@H]1CCCN1C(=O)[C@@H](NC(=O)OCc1ccccc1)C(c1ccccc1)c1ccccc1)B1O[C@@H]2CC3CC(C3(C)C)[C@]2(C)O1 (stereo partly specified) | 50 | Ki [13]: 17000 nM
19 | 115 | 23000 | 120000 | 320 | 1600 | – | 19 | 2900 | 19 | CCCCCC(NC(=O)[C@@H]1CCCN1C(=O)[C@H](Cc1ccccc1)NC(=O)OCc1ccccc1)B1O[C@@H]2CC3CC(C3(C)C)[C@]2(C)O1 (stereo in doubt; 3) [listing 1 of 2 here] | 2.3 | Ki [7]: 580 nM
– | – | – | – | – | – | – | 21 | – | – | COCCC(NC(=O)[C@@H]1CCCN1C(=O)[C@H](Cc1ccccc1)NC(=O)OCc1ccccc1)B1O[C@@H]2CC3CC(C3(C)C)[C@]2(C)O1 (stereo partly specified) | – | –
– | – | – | – | – | – | – | 20 | – | – | Cc1ccc(CCC(NC(=O)[C@@H]2CCCN2C(=O)[C@H](Cc2ccccc2)NC(=O)OCc2ccccc2)B2O[C@@H]3CC4CC(C4(C)C)[C@]3(C)O2)cc1 (stereo partly specified) | – | –
– | – | – | – | – | – | – | 120 | – | – | COCCC[C@@H](NC(=O)[C@@H]1CCCN1C(=O)[C@@H](Cc1ccccc1)NC(=O)OCc1ccccc1)B1O[C@@H]2CC3CC(C3(C)C)[C@]2(C)O1 (stereo in doubt; 11) | – | –
– | – | – | – | – | – | – | 7 | – | – | COCCC[C@@H](NC(=O)[C@@H]1CCCN1C(=O)[C@@H](Cc1ccccc1)NC(=O)OCc1ccccc1)B1O[C@@H]2CC3CC(C3(C)C)[C@]2(C)O1 (stereo in doubt; 9b) | – | –
28 | 1210 | 81000 | 6100 | 670 | 2100 | – | 7 | 7800 | 7 | COCCC[C@@H](NC(=O)[C@@H]1CCCN1C(=O)[C@@H](Cc1ccccc1)NC(=O)OCc1ccccc1)B1O[C@@H]2CC3CC(C3(C)C)[C@]2(C)O1 (stereo in doubt; 9a) [listing 2 of 2 here] | 3.4 | Ki [7]: 3100 nM
– | – | – | – | – | – | – | 7 | – | – | CC1(C)C2CC1[C@]1(C)OB(C(CCCBr)NC(=O)[C@@H]3CCCN3C(=O)[C@H](Cc3ccccc3)NC(=O)OCc3ccccc3)O[C@@H]1C2 (stereo in doubt; 12) | – | –
– | – | – | – | – | – | 3.9 | 43 | – | – | CCCCCCCCC(NC(=O)[C@@H]1CCCN1C(=O)[C@H](Cc1ccccc1)NC(=O)OCc1ccccc1)B1O[C@@H]2CC3CC(C3(C)C)[C@]2(C)O1 (stereo partly specified) | >50 | –
– | – | – | – | – | – | 0.54 | – | – | – | CCCCCC(NC(=O)[C@@H]1CCCN1C(=O)[C@H](Cc1ccccc1)NC(=O)OCc1ccccc1)B1O[C@@H]2CC3CC(C3(C)C)[C@]2(C)O1 (stereo in doubt; 3) [listing 2 of 2 here] | – | –
27 | 1200 | 540000 | 160000 | 450 | 53000 | – | 42 | 24000 | 42 | CCCCCC(NC(=O)[C@@H]1CCCN1C(=O)[C@@H](NC(=O)OCc1ccccc1)C(c1ccccc1)c1ccccc1)B1O[C@@H]2CC3CC(C3(C)C)[C@]2(C)O1 (stereo partly specified) | – | Ki [14]: 14300 nM; Ki [7]: 13000 nM
